Test results published in the RNAGym collection of RNA variant scans (doi:10.1126/science.aae0568).
This sample holds only a part of the variants without activity.

B1: tRNA (parent)
chain: GUUCCGUUGGCGUAAUGGUAACGCGUCUCCCUCCUAAGGAGAAGACUGCGGGUUCGAGUCCCGUACGGAACG

Variants of: B1
Assay: yeast fitness relative to wild type (ratio to wild type); higher = fitter; tRNA-Arg(CCU), competitive growth, 37 C, YPD
Procedure, shortened: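 Start and end populations of a pooled competition were compared by 100-nucleotide paired-end sequencing of gene amplicons. The Saccharomyces cerevisiae strains carried tRNA-Arg(CCU) gene variants at the native genomic locus, synthesised with a 3% per-site mutation rate at 69 sites, and competed in YPD at 37°C for 24 hours in six parallel replicates. Darwinian fitness relative to wild type was based on the change in genotype frequencies. Genotypes required ≥ 100 starting reads, and estimates < 0.5 were set to 0.5.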

Compared with GUUCCGUUGGCGUAAUGGUACCGCGUCUCCCUCCUACGGAGAAGACUGCGGGUUGGAAUCCCGUACGGAACG [A21C A37C C55G G58A], GUUCCGUUGGCGUAAUGGUUACGCGUCUCCCUCCUAAGGAGAAGACCGCGGGUUCGAGUGCCGUUCGGAGCG [A20U U47C C60G A65U A70G] is higher in yeast fitness: at most 0.5 for the first, 0.573 for the second.

Compared with GUUCCGUUGGCGUAAUGGUUACGCGUCUCCCUCCCAAGGAGAAGACUGCGGGUUCGGGUCCCGUACGGAACG [A20U U35C A57G], GUUCCGUUGGCGUAAUGGUACCGCGUCUCCCUCCUAAGGAGACGACUGCGGGUUCGCGUCCCGUACGGAACG [A21C A43C A57C] is lower in yeast fitness: 0.546 for the first, at most 0.5 for the second.

Compared with GUUCCGUUGGCGUAAUGGUACCGCGUCUCCCUCCUCAGGAGAAGACUGCGGGUUCGAGUCCCGUACGGAACG [A21C A36C], GUUCCGUUGGCGUAAUGGUUACGCGUCUCCCUCCUAAGGACAAGACUGCGGGUUCCAGUCCCGUACGCAACG [A20U G41C G56C G68C] is lower in yeast fitness: 0.697 for the first, at most 0.5 for the second.

Compared with GUUCCGUUGGCGUAAUGGUACCGCGUCUCCCUCCUAUGGAGAAGACUGCGGGUUCGAAUCCCGUACGGAACG [A21C A37U G58A], GUUCCGUUGGCGUAAUGGUACCGCGUCUCCCUCCUAAGGAGAAGUCUGCGGGUUCGAGUCCCGUACGGAACG [A21C A45U] is higher in yeast fitness: at most 0.5 for the first, 0.631 for the second.

GUUCCGUUGGCGUAAUGGUUACGCGUCACCCUCCUAAGGUGAAGACUGCGGGUUCGAGUCCAGUACGGAACG [A20U U28A A40U C62A] and GUUCCGUUGGCGUAAUGGUACCGCGUCUCCCUCCUAAGGAGAAGCCUGUGGGUCCGAGUCCCGUACGGAACG [A21C A45C C49U U54C] cannot be ordered by yeast fitness: at most 0.5 for the first, at most 0.5 for the second.

Compared with GUUCCGUUGGCGUAAUGGUUACGCGUCUCCCUCCAAAAGAGAAGACUGCGGGUUCGAGUCCCGUACGGAACG [A20U U35A G38A], GUUCCGUUGGCGUAAUGGUACCGCGUCUCCCUCCUAAGGAGAAGUCUGCGGAUUCGAGUCCCGUACGGAACG [A21C A45U G52A] is lower in yeast fitness: 0.613 for the first, 0.503 for the second.

GUUCCGUUGGCGUAAUGGUACCGCGUCUCCCUCCUAGGGAGAAGACUGAGGGUUCGAGUCCCGUACGGAACG [A21C A37G C49A] and GUUCCGUUGGCGUAAUGGUUACGCGACUCCCUCCUAAGGAGAGGACUGCGGGUUCGAGUCCCGUACGGAACG [A20U U26A A43G] cannot be ordered by yeast fitness: at most 0.5 for the first, at most 0.5 for the second.

Compared with GUUCCGUUGGCGUAAUGGUUACGCGACUCCCUCCUAAGGAGAAGACUGCGGGUUCGAGUCCCGUCCCGAACG [A20U U26A A65C G67C], GUUCCGUUGGCGUAAUGGUUACGCGUCUCCCUCCUAAGGAGAAGACUGCGGGUUCGAGUCCCGCACGGCACG [A20U U64C A69C] is higher in yeast fitness: 0.563 for the first, 0.657 for the second.

Compared with GUUCCGUUGGCGUAAUGGUUACGCGUCCCCCUCCUAAGGUGAAGACUGCGGGUUCGAGUCCCGUACGGAUCG [A20U U28C A40U A70U], GUUCCGUUGGCGUAAUGGUUACGCGUCUCCCUCCUAAGGAGAAGACUGCGGGUUCAAGUCCCGUACGGAACG [A20U G56A] is higher in yeast fitness: at most 0.5 for the first, 0.922 for the second.

Going from GUUCCGUUGGCGUAAUGGUUACGCGUCUCCCUCCUAAGGAGAAGACUACGGGUUCGAGUCACGUCCGGAACG [A20U G48A C61A A65C] to GUUCCGUUGGCGUAAUGGUUACGCGUCUCCCUCCUAAGGAGAAGACAGCGGGUUCGAGUCCCGUACGGAGCG [A20U U47A A70G], the yeast fitness rises from at most 0.5 to 0.62.

Going from GUUCCGUUGGCGUAAUGGUACCGCGUCUCCCUCCUUAGGAGAAGAUUGCGGGUUCGAGUCCCGUACGGAACG [A21C A36U C46U] to GUUCCGUUGGCGUAAUGGUUACGCGUCUCCCUCCUAAGGAGAAGACUGCGAGUUCGAGUCCCGUACGGAACG [A20U G51A], the yeast fitness rises from at most 0.5 to 0.811.

Compared with GUUCCGUUGGCGUAAUGGUUACGCGUCUCCCUCCUAAGGAGAAGACUGCGGGUUCGAAUCCCGUACGGAACG [A20U G58A], GUUCCGUUGGCGUAAUGGUUACGCGCCUCCCUCCUAAGGAGAAGAUUGCGAGUUCGAGUCCCGUACGGAACG [A20U U26C C46U G51A] is lower in yeast fitness: 0.907 for the first, at most 0.5 for the second.

Compared with GUUCCGUUGGCGUAAUGGUUACGCGUCUCCCCCCUAACGAGAAGACUGCGGGUUCGAGUCCCGUGCGGAACG [A20U U32C G38C A65G], GUUCCGUUGGCGUAAUGGUUACGCGUCUCCCUCCUAAGGAGAAGACAGCGGGUUCGAGUCCCGUACGGUACG [A20U U47A A69U] is higher in yeast fitness: at most 0.5 for the first, 0.619 for the second.

Compared with GUUCCGUUGGCGUAAUGGUUACGCGUCUCCCUCCCAAGGAGAAGACUGUGGGUUUGAGUCCCGCACGGAACG [A20U U35C C49U C55U U64C], GUUCCGUUGGCGUAAUGGUUACGCGUCGCCCUUCGAAGGAGAAGACUGCGGGUUCGAGUACCGUACGGAACG [A20U U28G C33U U35G C60A] is lower in yeast fitness: 0.588 for the first, at most 0.5 for the second.

First: GUUCCGUUGGCGUAAUGGUACCGCGUCUCCCUCCUAAGGAGGAGACUGCGGGUGCGAGUCCCGUACGGAACG [A21C A42G U54G]
Second: GUUCCGUUGGCGUAAUGGUACCGCGUCUCCCUCCUAAGGAGAUGACUGCGGGUUCGAGUCCCGUACGGAACG [A21C A43U]
The yeast fitness of the first is lower: 0.555 for the first, 0.902 for the second.

Compared with GUUCCGUUGGCGUAAUGGUACCGCGUCUCCCUCCUUAGGAGAAGAGUGCGGGUUCGAGUCCAGUACGGCACG [A21C A36U C46G C62A A69C], GUUCCGUUGGCGUAAUGGUACCGCGUCUCCCUCCUAAGGAGAAGACUGCGGGUUCGAGUCCCGUACGGAACG [A21C] is higher in yeast fitness: at most 0.5 for the first, 0.973 for the second.

First: GUUCCGUUGGCGUAAUGGUUACGCGUCUCCCUCCUAAGGAGAAGACGGCGGGUUCGAGUCCGGUACGAAACG [A20U U47G C62G G68A]
Second: GUUCCGUUGGCGUAAUGGUUACGCGUCUCCCUCCUAAGGAGAAGACUGCAGGUUCGUGUCCCGUACGGAACG [A20U G50A A57U]
The yeast fitness of the first is lower: at most 0.5 for the first, 0.529 for the second.

GUUCCGUUGGCGUAAUGGUACCGCGUCUCCCUCCUAAGGAGAUGACUGUGGGUUCGAGUCCCGUACGAAACG [A21C A43U C49U G68A] and GUUCCGUUGGCGUAAUGGUUACGCGUCUCCCUCCAAAGGAGAACACUGCGGGUUCGAGUCCCGUACGGAACG [A20U U35A G44C] cannot be ordered by yeast fitness: at most 0.5 for the first, at most 0.5 for the second.

With GUUCCGUUGGCGUAAUGGUUACGCGUCUCCCUCCUAAGGAGAAGACUGCAGGUUCGAGCCCCGUACCGAACG [A20U G50A U59C G67C] the yeast fitness was at most 0.5.
